From ChEMBL document CHEMBL1150782, “Strong and selective inhibitors of hepatitis B virus replication among novel N4-hydroxy- and 5-methyl-beta-L-deoxycytidine analogues” (Antimicrob Agents Chemother, 2007)

Experiments:
[1] = Cytotoxicity against human HL60 cells after 3 days by MTT assay; format: cell-based; conditions: HL-60 cells
How it was run: (§1)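 HL-60 cells in RPMI or HepG2 cells in DMEM, seeded at 50,000 per well. Exposed for 3 days to varying compound concentrations at 37°C under humidified 5% CO2. Growth read by MTT reduction to formazan. CC50 is the concentration inhibiting growth by 50%; mean ± SD of at least three independent experiments.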

[2] = Cytotoxicity against human HepG2 cells after 3 days by MTT assay; format: cell-based; how it was run: as §1
Hepatitis B virus [3] = test: Antiviral activity against HBV in HepG2.2.15 cells assessed as decrease in extracellular viral DNA level by RT-PCR; format: functional, organism-based; conditions: HepG2 2.2.15
How it was run: (§2)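 HepG2.2.15 (HBV-transfected) cells, ~10^5 per well in DMEM with 10% FBS; compound added at various concentrations with daily medium changes. Supernatants taken at day 3, 6 or 9, cleared, proteinase K digested, and HBV DNA amplified by PCR with subgenomic primers. Products run on 1% agarose, ethidium stained and imaged, calibrated against cloned HBV genome dilutions. EC50 taken from dose-response curves as 50% reduction of medium HBV DNA.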

Hepatitis B virus [4] = test: Antiviral activity against HBV in HepG2.2.15 cells assessed as decrease in extracellular viral DNA level at 0.5 uM by PCR; format: functional, organism-based; conditions: HepG2 2.2.15, TDE = time-dependent effect; how it was run: as §2
[5] = Inhibition of HBV DNA polymerase; parameters: species or system Hepatitis B virus
How it was run: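 Endogenous polymerase assay using HBV virions purified from untreated patient serum (>10^7 GE/ml) by ultracentrifugation and a sucrose step gradient. Incubated 1 h at 37°C; [3H]dCMP incorporation counted; IC50 from inhibition curves.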

Hepatitis B virus [6] = test: Antiviral activity against HBV in HepG2.2.15 cells assessed as decrease in extracellular viral DNA level at 0.3 uM by PCR; format: functional, organism-based; conditions: HepG2 2.2.15, TDE = time-dependent effect; how it was run: as §2
[7] = Cytotoxicity against human CEM cells; format: cell-based; conditions: CCRF-CEM cells
[8] = Inhibition of duck HBV DNA polymerase; parameters: species or system Duck hepatitis B virus
Hepatitis B virus [9] = test: Antiviral activity against HBV in HepG2.2.15 cells assessed as decrease in extracellular viral DNA level at 0.1 uM by PCR; format: functional, organism-based; conditions: HepG2 2.2.15, TDE = time-dependent effect; how it was run: as §2

Row | Structure (SMILES) | EC50 (Hepatitis B virus [3]) [µM] | IC50 [5] [µM] | CC50 at 72 h [1] [µM] | CC50 at 72 h [2] [µM] | other results
1 | O=c1nc(NO)ccn1[C@@H]1CS[C@H](CO)O1 | 0.51 |  | 1450 | 1320 | Activity (Hepatitis B virus [4]): tde
2 | O=c1nc(NO)ccn1[C@@H]1C=C[C@H](COP(=O)(O)OP(=O)(O)OP(=O)(O)O)O1 |  | 0.21 |  |  | 
3 | Cc1cn([C@@H]2C=C[C@H](COP(=O)(O)OP(=O)(O)OP(=O)(O)O)O2)c(=O)nc1N |  | 6.2 |  |  | 
4 | Nc1ccn([C@@H]2CS[C@H](CO)O2)c(=O)n1 [LAMIVUDINE] | 0.1 |  | 1400 | 1200 | Activity (Hepatitis B virus [6]): tde
5 | Cc1cn([C@@H]2CC[C@H](COP(=O)(O)OP(=O)(O)OP(=O)(O)O)O2)c(=O)nc1N |  | 6.5 |  |  | 
6 | O=c1nc(NO)ccn1[C@@H]1CC[C@H](CO)O1 | 0.55 |  | 1600 | 2250 | 
7 | Nc1ccn([C@@H]2CC[C@H](CO)O2)c(=O)n1 | 0.2 |  | 94 | 85 | CC50 [7]: 70 µM
8 | Cc1cn([C@@H]2C=C[C@H](CO)O2)c(=O)nc1N | > 50 |  | 600 | 1400 | 
9 | Nc1nc(=O)n([C@@H]2CS[C@H](CO)O2)cc1F [EMTRICITABINE] | 0.1 |  | 845 | 765 | 
10 | O=c1nc(NO)ccn1[C@@H]1C[C@@H](O)[C@H](COP(=O)(O)OP(=O)(O)OP(=O)(O)O)O1 |  | 6 |  |  | 
11 | Cc1cn([C@@H]2C[C@@H](O)[C@H](COP(=O)(O)OP(=O)(O)OP(=O)(O)O)O2)c(=O)[nH]c1=O [TELBIVUDINE 5'TRIPHOSPHATE] |  | 0.46 |  |  | IC50 [8]: 1 µM
12 | O=c1nc(NO)ccn1[C@@H]1C=C[C@H](CO)O1 | 0.03 |  | 3500 | 2500 | Activity (Hepatitis B virus [9]): tde
13 | Nc1ccn([C@@H]2C=C[C@H](CO)O2)c(=O)n1 |  |  |  |  | CC50 [7]: 20 µM
14 | Cc1cn([C@@H]2C[C@@H](F)[C@H](COP(=O)(O)OP(=O)(O)OP(=O)(O)O)O2)c(=O)nc1N |  | 1.9 |  |  | 
15 | Cc1cn([C@@H]2C[C@@H](N=[N+]=[N-])[C@H](COP(=O)(O)OP(=O)(O)OP(=O)(O)O)O2)c(=O)nc1N |  | 0.85 |  |  | 
16 | Cc1cn([C@H]2C[C@H](O)[C@@H](CO)O2)c(=O)[nH]c1=O [DOXRIBTIMINE] | 0.3 |  | 1760 | 2100 | 
17 | O=c1nc(NO)ccn1[C@@H]1CC[C@H](COP(=O)(O)OP(=O)(O)OP(=O)(O)O)O1 |  | 0.99 |  |  | 
18 | Nc1ccn([C@@H]2CS[C@H](COP(=O)(O)OP(=O)(O)OP(=O)(O)O)O2)c(=O)n1 [LAMIVUDINE TRIPHOSPHATE] |  | 0.3 |  |  | 

Further lines, with some results ahead:

Row | EC50 (Hepatitis B virus [3]) [µM] | IC50 [5] [µM] | Structure (SMILES) | CC50 at 72 h [1] [µM] | CC50 at 72 h [2] [µM] | other results
19 | 50 |  | [N-]=[N+]=N[C@@H]1C[C@@H](n2ccc(NO)nc2=O)O[C@H]1CO | 2000 | 1160 | 
20 | 25 |  | O=c1nc(NO)ccn1[C@@H]1CC(F)[C@H](CO)O1 (stereo partly specified) | 4400 | 820 | 
21 | 2.38 |  | O=c1nc(NO)ccn1[C@@H]1C[C@@H](O)[C@H](CO)O1 | 460 | 545 | 
22 |  | 0.9 | Cc1cn([C@@H]2C[C@@H](O)[C@H](COP(=O)(O)OP(=O)(O)OP(=O)(O)O)O2)c(=O)nc1N |  |  | 
23 | 5.04 |  | Cc1cn([C@@H]2C[C@@H](O)[C@H](CO)O2)c(=O)nc1NO | 600 | 490 | 
24 | > 50 |  | Cc1cn([C@@H]2C[C@@H](F)[C@H](CO)O2)c(=O)nc1N | 1650 | 1800 | 
25 | > 50 |  | Cc1cn([C@@H]2CC[C@H](CO)O2)c(=O)nc1N | 950 | 1550 | 
26 |  | 4 | Cc1cn([C@@H]2C[C@@H](O)[C@H](COP(=O)(O)OP(=O)(O)OP(=O)(O)O)O2)c(=O)nc1NO |  |  | 
27 | 0.9 |  | Cc1cn([C@@H]2C[C@@H](O)[C@H](CO)O2)c(=O)nc1N | > 2000 | > 2000 | 
28 | 4.5 |  | O=c1nc(NO)c(F)cn1[C@@H]1C[C@@H](O)[C@H](CO)O1 | 1370 | 920 | 
29 | 13 |  | Cc1cn([C@@H]2C[C@@H](N=[N+]=[N-])[C@H](CO)O2)c(=O)nc1N | 1900 | 1750 | 
30 | 5 |  | O=c1nc(NO)c(F)cn1[C@@H]1CS[C@H](CO)O1 | 770 | 855 | 
